Rows were chosen to be rich in hits. Some 1.8% of all compounds tested hit in one or more screens of this group.
PABP FP inh: blocks human PABP binding to poly(A) RNA | P11940 | fluorescence polarization | calls only at 35 µM | 290,000 tested, 1% active | AID 2014;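 note: calls also rest on retests at 20 µM and on dose response follow-up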
Target sequence (P11940 whole entry, looked up): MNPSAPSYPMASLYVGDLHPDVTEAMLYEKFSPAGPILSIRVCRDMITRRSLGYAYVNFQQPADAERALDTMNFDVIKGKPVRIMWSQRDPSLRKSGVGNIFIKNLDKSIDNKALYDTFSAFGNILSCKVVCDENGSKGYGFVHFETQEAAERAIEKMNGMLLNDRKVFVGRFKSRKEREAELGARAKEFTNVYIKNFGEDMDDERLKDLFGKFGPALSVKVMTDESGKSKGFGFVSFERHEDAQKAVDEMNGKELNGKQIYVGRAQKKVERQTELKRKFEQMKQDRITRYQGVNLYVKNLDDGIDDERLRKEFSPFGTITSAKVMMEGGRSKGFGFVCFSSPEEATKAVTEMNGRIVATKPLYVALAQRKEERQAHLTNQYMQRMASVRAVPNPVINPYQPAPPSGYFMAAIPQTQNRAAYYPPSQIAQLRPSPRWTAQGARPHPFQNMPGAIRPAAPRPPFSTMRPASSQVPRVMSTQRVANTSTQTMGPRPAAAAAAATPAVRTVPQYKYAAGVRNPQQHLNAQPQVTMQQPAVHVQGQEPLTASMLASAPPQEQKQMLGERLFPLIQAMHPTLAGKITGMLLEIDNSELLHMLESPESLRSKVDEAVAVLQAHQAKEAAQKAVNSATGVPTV
MT1-MMP act inh: blocks activation of human MT1-MMP; P50281; AID 651647; HT1080 RFP-PRO-GFP cells, GFP/RFP ratio fluorescence, overnight; percent of plate control window, DMSO zero; GFP/RFP ratio change, % at 20 µM; 360,000 tested, 0.061% active;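 active = GFP/RFP ratio change of at least 30% with cell ATP level not reduced by more than half and red fluorescence within 50% of control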
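Assay system: RFP-PRO-GFP reporter HT1080 cells; read-out basis: GFP/RFP fluorescence ratio; benchmarks: DMSO wells and RFP-L50D-GFP cells; doses: 20 µM single dose, 1% DMSO; schedule: overnight cell settling, then overnight compound exposure, 37 °C, 5% CO2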
PABP1 MLLE inh: inhibitors of microRNA-mediated deadenylation, human PABP1 MLLE binding; inhibition, % at 20 µM; 360,000 tested, 0.36% active; GST-MLLE / FITC-PAM2 fluorescence polarization; in the data active = inhibition above about 35%, passing the limit was not always enough;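 note: plate controls were DMSO wells with GST-MLLE for no effect and wells lacking GST-MLLE protein for full effect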
eIF4H FP inh: inhibitors of RNA binding by human eIF4H. Q15056. eIF4H fluorescence polarization binding assay. inhibition, % at 35 µM. 290,000 tested, 0.94% active. AID 2012;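 note: calls also rest on retests at 20 µM and on dose response follow-up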
SKN-1 inh: blocks SKN-1 activity in C. elegans; C. elegans VP596 Pgst-4::GFP/RFP ratio, acrylamide-induced, 24 h; inhibition, % at 21.8 µM; 360,000 tested, 0.49% active; AID 624304;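 active = interference check ratio from 0.5 to 1.5 plus GFP to RFP signal ratio inhibition reaching or exceeding a fixed threshold, cut at about 30% in these data, passing the limit was not always enough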
Numbers without * were called inactive; i = inactive; u = inconclusive; x = no result shown; + = active, no number. Unless noted, the rule behind the calls is not given here.

SMILES	PABP FP inh	MT1-MMP act inh	PABP1 MLLE inh	eIF4H FP inh	SKN-1 inh
CC(C)(C)C1CC=C2C(C#N)=C(N)C(C#N)(C#N)C(c3cccs3)C2C1 (stereo unspecified)	+	x	x	93*	x
CC(=O)NS(=O)(=O)c1ccc(NC(=O)c2cccc3ccccc23)cc1	x	2	7	x	4
CCOc1ccc(/C=C/C(=O)N(C)CC(=O)Nc2cccc(F)c2)cc1OCC	x	2	8	x	9
Cc1cc(C)c(S(=O)(=O)/N=C2\C=C(Nc3ccc(C(=O)O)cc3)C(=O)c3ccccc32)c(C)c1	+	16	8	60*	-11
O=C(COC(=O)c1cccc(NS(=O)(=O)c2ccc(F)c(F)c2)c1)NC(=O)NC1CCCC1	+	0	-4	85	8
O=C(OC1CCCCC1)c1ccc2c(c1)C1C=CCC1C(C(=O)O)N2 (stereo unspecified)	+	x	x	93*	x
O=C(NCc1ccc(F)cc1)c1c2c(nc3ccccc13)CCC2	i	1	-25	71*	12
CCN(CC)c1ccc2cc(C(C)=O)c(=O)oc2c1	u	-1	-64	u	-26
Cc1ccc(NC2=Nc3ccccc3N3C2=Nc2c(c(C)nn2-c2ccccc2)C3c2ccc(O)c(O)c2)cc1 (stereo unspecified)	i	-4	-3	24	36*
Cc1ccc(-c2cc[n+](Cc3ccccc3)cc2)cc1	i	-5	-9	-2	8
Cc1ccc(-c2nc3ccc(C(=O)O)cc3nc2-c2ccc(C)cc2)cc1	i	-1	13	-9	-10
O=C(NC12CC3CC(CC(C3)C1)C2)c1cnccn1	i	1	46*	10	22
COc1ccc([C@H]2N[C@]3(CCCN(Cc4cccn4C)C3=O)[C@H]3C(=O)N(Cc4ccccc4)C(=O)[C@@H]23)cc1	x	-22	8	x	-1
Cc1cc(=O)[nH]c(SCC(=O)c2ccccc2)c1C#N	+	3	-66	81*	4
N#C/C(=C\c1ccc(C(=O)O)cc1)c1ccccn1	+	-3	-4	64*	5
Cc1cccc(NC(=O)Cn2nc(-c3cccs3)ccc2=O)c1C	i	-1	1	-2	-8
NC(CO)C(=O)NNCc1ccc(O)c(O)c1O (stereo unspecified)	+	-4	48*	97*	13
O=C(O)CCc1ccc(-c2ccccc2)n1NC(=O)c1ccco1	i	2	-12	-8	39*
Cc1ccc(S(=O)(=O)CCSc2cccc(C(=O)Nc3ccccc3C(=O)O)c2)cc1	i	6	36*	1	0
O=C(CCC1CCCC1)NNC(=O)c1cccc(Cl)c1	i	-1	0	-2	3
CSc1nc2ccc(NC(=O)NC(=O)c3c(F)cccc3F)cc2s1	i	-2	6	-6	0
CCOC(=O)c1cc(-c2ccccc2)sc1NC(=O)C(C)C	i	-5	19	2	-6
COc1ccc(-n2c(C)cc(/C=C(\C#N)C(=O)NCc3ccco3)c2C)cc1	+	5	14	57	9
O=C(/C=C/c1cccc(F)c1)NCCCn1ccnc1	i	2	6	4	-18
Cc1csc(N/N=C/c2ccc(O)c([N+](=O)[O-])c2)n1	+	16	-27	68*	0
SMILES	PABP FP inh	MT1-MMP act inh	PABP1 MLLE inh	eIF4H FP inh	SKN-1 inh
CC(C)N1CCC1(C)C(=O)Nc1ccc2cn[nH]c2c1 (stereo unspecified)	x	2	-5	x	-6
CSc1ncnc2c1ncn2CCCNc1ccc(C)c(C)c1	x	7	7	x	2
CC(C)(CC(=O)O)CC(=O)Nc1ccc2c(c1)ncn2CCc1ccccc1	i	-3	-7	-4	13
CCOc1ccc(NC(=O)CCS(=O)(=O)c2ccc(Br)cc2)cc1	i	1	7	76*	1
CCOc1ccc(C(=O)NC(C)(C)CC)cc1	+	-2	0	-4	0
COc1ccc(-n2ccnc(SCC(=O)NC3CCCCC3)c2=O)cc1	i	3	24	-9	30
